Assay results reported in ChEMBL document CHEMBL1153584 (Eur J Med Chem, 2009).
Values after ≈ are worked out from the molar mass of the structure shown.

Experiments:
Assay type in all cases: functional, cell-based
[1] = test system: A549; test: Anticancer activity against human A549 cells after 72 hrs by sulforhodamine B assay; details: A549, 72 h
[2] = test system: SK-OV-3; test: Anticancer activity against human SKOV3 cells after 72 hrs by sulforhodamine B assay; details: SK-OV-3, 72 h
How it was run: (§1)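 Cells kept in RPMI 1640 with 10% FBS and passaged with trypsin-EDTA. Seeded at 1-2 × 10^4 cells/well and grown 24 h, then given compounds dissolved in culture medium, in triplicate. Exposure 48 h at 37 °C in 5% CO2. Fixed with cold 10% TCA, stained with 0.4% SRB in 1% acetic acid, dye solubilized in 10 mM Tris base (pH 10.5), absorbance read at 520 nm. IC50 is the concentration giving 50% inhibition.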

[3] = test system: SK-MEL-2; test: Anticancer activity against human SK-MEL-2 cells after 72 hrs by sulforhodamine B assay; details: SK-MEL-2, 72 h; how it was run: as §1
[4] = test system: XF498; test: Anticancer activity against human XF498 cells after 72 hrs by sulforhodamine B assay; details: XF498, 72 h; how it was run: as §1
[5] = test system: HCT-15; test: Anticancer activity against human HCT15 cells after 72 hrs by sulforhodamine B assay; details: HCT-15, 72 h; how it was run: as §1

| Compound | IC50 [1] [µg/mL] | IC50 [2] [µg/mL] | IC50 [3] [µg/mL] | IC50 [4] [µg/mL] | IC50 [5] [µg/mL] |
| --- | --- | --- | --- | --- | --- |
| CC1CCN(C(=O)CCCC[C@@H](C)O[C@@H]2O[C@@H](C)[C@H](O[C@@H]3O[C@@H](C)[C@H](O)C[C@H]3O)C[C@H]2O[C@@H]2O[C@@H](C)[C@H](O)C[C@H]2O)CC1 | 0.06 (≈ 0.0971 µM) | 0.03 (≈ 0.0486 µM) | 0.03 (≈ 0.0486 µM) | 0.06 (≈ 0.0971 µM) | 0.02 (≈ 0.0324 µM) |
| C[C@H](CCCCC(=O)Nc1cccc(Br)c1)O[C@@H]1O[C@@H](C)[C@H](O[C@@H]2O[C@@H](C)[C@H](O)C[C@H]2O)C[C@H]1O[C@@H]1O[C@@H](C)[C@H](O)C[C@H]1O | 0.07 (≈ 0.101 µM) | 0.07 (≈ 0.101 µM) | 0.09 (≈ 0.13 µM) | 0.05 (≈ 0.0724 µM) | 0.02 (≈ 0.029 µM) |
| CCCCCC[C@H](CCCCCCCCCCC(=O)O)O[C@@H]1O[C@@H](C)[C@H](O[C@@H]2O[C@@H](C)[C@H](O)C[C@H]2O)C[C@H]1O | 0.64 (≈ 1.14 µM) | 0.32 (≈ 0.571 µM) | 0.33 (≈ 0.588 µM) | 0.43 (≈ 0.767 µM) | 0.53 (≈ 0.945 µM) |
| C[C@H](CCCCC1CO1)O[C@@H]1O[C@@H](C)[C@H](O[C@@H]2O[C@@H](C)[C@H](O)C[C@H]2O)C[C@H]1O[C@@H]1O[C@@H](C)[C@H](O)C[C@H]1O (some centres undefined) | 0.76 (≈ 1.42 µM) | 0.14 (≈ 0.262 µM) | 0.65 (≈ 1.22 µM) | 0.65 (≈ 1.22 µM) | 0.21 (≈ 0.393 µM) |
| C[C@@H]1O[C@H]2O[C@@H](C)CCCCCCCCC(=O)O[C@@H]3C[C@@H](O)[C@@H](O[C@H]3C)O[C@@H]2C[C@H]1O | 0.63 (≈ 1.42 µM) | 0.73 (≈ 1.64 µM) | 0.33 (≈ 0.742 µM) | 0.34 (≈ 0.765 µM) | 0.65 (≈ 1.46 µM) |
| CCCCCC[C@@H](C)O[C@@H]1O[C@@H](C)[C@H](O)C[C@H]1O[C@@H]1O[C@@H](C)[C@H](OC(=O)CCCC)C[C@H]1OC(=O)CCCC | 0.78 (≈ 1.4 µM) | 0.73 (≈ 1.31 µM) | 0.43 (≈ 0.77 µM) | 0.45 (≈ 0.805 µM) | 0.21 (≈ 0.376 µM) |
| C[C@H](CCCCC(=O)NCc1ccco1)O[C@@H]1O[C@@H](C)[C@H](O[C@@H]2O[C@@H](C)[C@H](O)C[C@H]2O)C[C@H]1O[C@@H]1O[C@@H](C)[C@H](O)C[C@H]1O | 0.08 (≈ 0.13 µM) | 0.01 (≈ 0.0162 µM) | 0.04 (≈ 0.065 µM) | 0.07 (≈ 0.114 µM) | 0.06 (≈ 0.0974 µM) |
| C[C@H](CCCCCCN=[N+]=[N-])O[C@@H]1O[C@@H](C)[C@H](O[C@@H]2O[C@@H](C)[C@H](O)C[C@H]2O)C[C@H]1O[C@@H]1O[C@@H](C)[C@H](O)C[C@H]1O | 0.24 (≈ 0.427 µM) | 0.14 (≈ 0.249 µM) | 0.33 (≈ 0.588 µM) | 0.43 (≈ 0.766 µM) | 0.14 (≈ 0.249 µM) |
| CCCCCC[C@H](CCCCCCCCCCC(=O)OC)O[C@@H]1O[C@@H](C)[C@H](O[C@@H]2O[C@@H](C)[C@H](O)C[C@H]2O)C[C@H]1O[C@@H]1O[C@@H](C)[C@H](O)C[C@H]1O | 0.12 (≈ 0.17 µM) | 0.24 (≈ 0.34 µM) | 0.32 (≈ 0.454 µM) | 0.32 (≈ 0.454 µM) | 0.1 (≈ 0.142 µM) |
| C[C@H](CCCCC(=O)NCCCN1CCCC1=O)O[C@@H]1O[C@@H](C)[C@H](O)C[C@H]1O | 0.76 (≈ 1.9 µM) | 0.65 (≈ 1.62 µM) | 0.33 (≈ 0.824 µM) | 0.25 (≈ 0.624 µM) | 0.54 (≈ 1.35 µM) |
| C[C@H](CCCCC(=O)OCc1cccc(Oc2ccccc2)c1)O[C@@H]1O[C@@H](C)[C@H](O)C[C@H]1O | 0.24 (≈ 0.523 µM) | 0.54 (≈ 1.18 µM) | 0.13 (≈ 0.284 µM) | 0.52 (≈ 1.13 µM) | 0.75 (≈ 1.64 µM) |
| CCc1ccc(NC(=O)CCCC[C@@H](C)O[C@@H]2O[C@@H](C)[C@H](O)C[C@H]2O)cc1 | 0.34 (≈ 0.896 µM) | 0.24 (≈ 0.632 µM) | 0.11 (≈ 0.29 µM) | 0.25 (≈ 0.659 µM) | 0.2 (≈ 0.527 µM) |
| C[C@@H]1CCCCCCCCC(=O)O[C@@H]2C[C@@H](O)[C@H](C)O[C@H]2O[C@@H]2C[C@@H](O)[C@H](C)O[C@H]2O1 | 0.57 (≈ 1.28 µM) | 0.14 (≈ 0.315 µM) | 0.44 (≈ 0.99 µM) | 0.43 (≈ 0.967 µM) | 0.54 (≈ 1.21 µM) |
| COC(=O)CCCC[C@@H](C)O[C@@H]1O[C@@H](C)[C@H](O[C@@H]2O[C@@H](C)[C@H](O)C[C@H]2O)C[C@H]1O[C@@H]1O[C@@H](C)[C@H](O)C[C@H]1O | 0.13 (≈ 0.236 µM) | 0.14 (≈ 0.254 µM) | 0.41 (≈ 0.745 µM) | 0.19 (≈ 0.345 µM) | 0.21 (≈ 0.381 µM) |
| C=CCN1CCN(C(=O)CCCC[C@@H](C)O[C@@H]2O[C@@H](C)[C@H](O)C[C@H]2O)CC1 | 0.54 (≈ 1.4 µM) | 0.32 (≈ 0.832 µM) | 0.53 (≈ 1.38 µM) | 0.62 (≈ 1.61 µM) | 0.34 (≈ 0.884 µM) |
| CCCCCCCCCCCCCCNC(=O)CCCC[C@@H](C)O[C@@H]1O[C@@H](C)[C@H](O)C[C@H]1O | 0.16 (≈ 0.339 µM) | 0.24 (≈ 0.509 µM) | 0.11 (≈ 0.233 µM) | 0.42 (≈ 0.89 µM) | 0.31 (≈ 0.657 µM) |
| C=CCCCCOC(=O)CCCC[C@@H](C)O[C@@H]1O[C@@H](C)[C@H](O)C[C@H]1O | 0.12 (≈ 0.335 µM) | 0.31 (≈ 0.865 µM) | 0.22 (≈ 0.614 µM) | 0.15 (≈ 0.418 µM) | 0.12 (≈ 0.335 µM) |
| C[C@H](CCCCC(=O)O)O[C@@H]1O[C@@H](C)[C@H](O)C[C@H]1O [DAUMONE] | 0.03 (≈ 0.109 µM) | 0.02 (≈ 0.0724 µM) | 0.07 (≈ 0.253 µM) | 0.09 (≈ 0.326 µM) | 0.05 (≈ 0.181 µM) |
| COc1cccc2c1C(=O)c1c(O)c3c(c(O)c1C2=O)C[C@@](O)(C(=O)CO)C[C@@H]3O[C@H]1C[C@H](N)[C@H](O)[C@H](C)O1 [DOXORUBICIN] | – | 0.024 (≈ 0.0442 µM) | 0.015 (≈ 0.0276 µM) | 0.19 (≈ 0.35 µM) | 0.02 (≈ 0.0368 µM) |
